Results on 14 compounds are retold here after paper PMC2233868 (The Journal of General Physiology, 2002).

Structures are written as SMILES. Values joined by “and” are separate entries in the source; they are usually repeats but may differ in a detail not shown here. Equal entries are not always repeated. “Also recorded” adds a separate entry of the source. Where two headings read alike, the source gives them in different places.

In data set [1] the test system is volume-regulated anion channels (VRAC). In words: Whole cell membrane current. The following applies: for membrane leakiness: extracellular ATP 10 mM or higher, high concentrations of ADP; for r = k12(0)/k10(0) / δ, electrical distance of binding site inside the channel: pooled cells; for voltage dependence of VRAC block / effect on outward component of VRAC current: total nucleotide concentration 1 mM; for effect on outward component of VRAC current: HTS 17%.

In data set [2] the test system is bovine aortic endothelial cells (BAEC). It is filed as cell-based.
The subject of data set [3] is prostate cancer cells. The following applies: ref Sauer et al., 2000; cited from earlier work.
The subject of data set [4] is cultured ciliary epithelial cells. The following applies: ref Mitchell et al., 1998; cited from earlier work.
Data set [5] relates to bovine aortic endothelial cells (BAEC). As to conditions: disruption of the actin cytoskeleton; ref Koyama et al., 2001; cited from earlier work.
For data set [6] the test system is unchanged. The data set can be described thus: HTS-induced Ca2+ oscillations, fura-2 fluorescence. The format is cell-based. As to conditions: HTS 40%; glibenclamide 100 μM.
The test system is the same in data set [7]. In words: HTS-induced NO production, DAF-2 fluorescence. The format is cell-based. Summed up:
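NO was imaged with DAF-2 in first-subculture bovine aortic endothelial cells bathed in modified Krebs solution (1.5 mM Ca2+, pH 7.3), made hypotonic with distilled water. Fluorescence in each experiment was normalized to a reference image taken before the hypotonic challenge. n = cells examined; mean ± SEM; Student's unpaired t test, P < 0.05 significant.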

The test system is the same in data set [8]. In words: Ca2+ transients induced by exogenously applied ATP, fura-2. The format is cell-based. As to conditions: exogenous ATP 1 μM. In outline: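 [Ca2+]i tracked by fura-2 fluorescence using digital fluorescence microscopy at room temperature (20–25°C). Mean ± SEM; Student's unpaired t test, P < 0.05 significant.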
Data set [9] has as its system VRAC currents in BC3H1 and C2C12 cells. The following applies: concentrations up to 100 μM; ref Voets et al., 1997; cited from earlier work.
The subject of data set [10] is large conductance anion channel (368 pS). The following applies: ref Li et al., 2000; cited from earlier work.
[11] abbreviates: 10 or 20 mM extracellular ADP, extracellular Cl− 2 mM.
[12] abbreviates: fit to simplified Eq. 2, total nucleotide 1 mM.
The mark [13] stands for this setting: representative data, Figs. 4 C (dashed line) and 5 B, Eq. 2.
Setting [14] is: fit to Eq. 1, extracellular ATP total 1 mM.
The mark [15] stands for this setting: representative cell, Fig. 4 C solid line, Eq. 1.
Where [16] appears, read: 20% HTS, 10 min, fluoxetine 1 μM, glibenclamide 100 μM, tamoxifen 10 μM, verapamil 10 μM, P < 0.01.

Take `Nc1ncnc2c1ncn2[C@@H]1O[C@H](COP(=O)(O)OP(=O)(O)O)[C@@H](O)[C@H]1O` [ADP]: in [1] (1 mM extracellular ADP, extracellular Cl− 2 mM), the “effect on outward component of VRAC current in low Cl− hypotonic solution” value is “still inhibited”. Also, in [1] (setting [11]), the “effect on inward current in low Cl− hypotonic solution” value is on record as “virtually no effect” and the “effect on outward current in low Cl− hypotonic solution” value is “significantly enhanced”. For the same compound, in data set [1], the membrane leakiness result is given as “did not cause membrane leakiness” and the “voltage dependence of VRAC block” value is “less voltage sensitive; also recorded: bell-shaped voltage-dependent inhibition”. In addition, in data set [1] (setting [12]), the “r = k12(0)/k10(0)” value was determined as 0.23 ± 0.05 and the “δ, electrical distance of binding site inside the channel” value (“δ, electrical distance” for short) worked out at 0.48 ± 0.01. Besides, in [1] (setting [13]), the “r of the fitted curve” value worked out at 0.26 and the “δ of the fitted curve” value came out at 0.40.
For the compound `Nc1ncnc2c1ncn2[C@@H]1O[C@H](COP(=O)(O)O)[C@@H](O)[C@H]1O` [AMP], the “voltage dependence of VRAC block” value in [1] is reported as “weakly voltage-dependent”.
Turning to `Nc1ncnc2c1ncn2[C@@H]1O[C@H](COP(=O)(O)OP(=O)(O)OP(=O)(O)O)[C@@H](O)[C@H]1O` [ATP], the “activation of a VRAC-like current in isotonic solutions” value in data set [1] (exogenous ATP, isotonic solution) is “did not activate”. Moreover, in [1], the membrane leakiness entry is “induced membrane leakiness”, the “voltage dependence of VRAC block” value is reported as “marked voltage dependency” and the “effect on outward component of VRAC current” value is on record as “inhibited”. Moreover, in [1] (extracellular ATP total 1 mM, free 0.15 mM), the “membrane potential of maximum inhibition of outward VRAC current” value was 30–40 mV. Also, in [1] (setting [14]), the “r = k12(0)/k10(0)” value came out at 0.38 ± 0.08; the “δ, electrical distance” value is 0.41 and 0.41 ± 0.03. Also, in [1] (setting [12]), the “r = k12(0)/k10(0)” value is reported as 0.42 ± 0.16 and the “δ, electrical distance” value is given as 0.42 ± 0.02. Further, in [1] (setting [15]), the “r of the fitted curve” value was found to be 0.29 and the “δ of the fitted curve” value was 0.42. Besides, in data set [1] (setting [13]), the “r of the fitted curve” value is on record as 0.22 and the “δ of the fitted curve” value was determined as 0.43.
In the case of `C[C@H]1CCC/C=C/[C@@H]2C[C@H](O)C[C@H]2[C@H](O)/C=C/C(=O)O1` [Brefeldin A, brefeldin A], the “effect on HTS-induced ATP release” value in data set [2] (pretreated with 3 μg/ml for 2.5 h, HTS 20%) is “did not, however, affect”. Further, the “effect on HTS-induced VRAC currents” value in [1] (pretreated with 3 μg/ml for 2.5 h, HTS 20%, −50 mV and 100 mV) is on record as “did not, however, affect”.
With `Nc1ccn([C@@H]2O[C@H](COP(=O)(O)OP(=O)(O)OP(=O)(O)O)[C@@H](O)[C@H]2O)c(=O)n1` [CTP], in data set [1] (setting [12]), the “r = k12(0)/k10(0)” value was 0.21 ± 0.09 and the “δ, electrical distance” value is 0.47 ± 0.02. In data set [1] (setting [13]), the “r of the fitted curve” value is recorded as 0.057 and the “δ of the fitted curve” value was 0.44. In addition, the “voltage dependence of VRAC block” value in data set [1] was “bell-shaped voltage-dependent inhibition”.
On to `Nc1nc2c(ncn2[C@@H]2O[C@H](COP(=O)(O)OP(=O)(O)OP(=O)(O)O)[C@@H](O)[C@H]2O)c(=O)[nH]1` [GTP], for which, in data set [1] (setting [12]), the “r = k12(0)/k10(0)” value is on record as 0.70 ± 0.30 and the “δ, electrical distance” value was 0.41 ± 0.06. In data set [1] (setting [13]), the “r of the fitted curve” value is given as 0.24 and the “δ of the fitted curve” value amounted to 0.44. Moreover, the “voltage dependence of VRAC block” value in data set [1] was “bell-shaped voltage-dependent inhibition”.
In the case of `O=C(O)c1cc([N+](=O)[O-])ccc1NCCCc1ccccc1` [NPPB], the “effect on ATP release” value in data set [3] and in data set [4] was “suppressed” throughout.
As to `O=c1ccn([C@@H]2O[C@H](COP(=O)(O)OP(=O)(O)OP(=O)(O)O)[C@@H](O)[C@H]2O)c(=O)[nH]1` [UTP], in data set [1] (setting [12]), the “r = k12(0)/k10(0)” value is given as 0.14 ± 0.05 and the “δ, electrical distance” value is 0.39 ± 0.04. For the same compound, in [1] (setting [13]), the “r of the fitted curve” value was 0.13 and the “δ of the fitted curve” value is 0.42. The “voltage dependence of VRAC block” value in [1] is recorded as “bell-shaped voltage-dependent inhibition”.
Consider `Nc1ncnc2c1ncn2[C@@H]1O[C@H](CO)[C@@H](O)[C@H]1O` [adenosine], for which, in data set [1], the “effect on outward component of VRAC current” value is “does not inhibit”.
As for `C=C1[C@@H](C)[C@H]2[C@H](Cc3ccccc3)NC(=O)[C@]23OC(=O)/C=C/[C@H](O)CCC[C@@H](C)C/C=C/[C@H]3[C@@H]1O` [cytochalasin B], the “effect on HTS-induced ATP release” value in data set [5] is listed as “does not inhibit”.
`CNCCC(Oc1ccc(C(F)(F)F)cc1)c1ccccc1` (centres unmarked) [fluoxetine]: the “effect on HTS-induced ATP release” value in [2] (setting [16]) is “Inhibition”. In [6], the “effect on HTS-induced Ca2+ oscillations” value is on record as “abolished”. Also, the “effect on HTS-induced NO production” value in data set [7] was “abolished”.
On to `COc1ccc(Cl)cc1C(=O)NCCc1ccc(S(=O)(=O)NC(=O)NC2CCCCC2)cc1` [glibenclamide], for which, in [2] (setting [16]), the “effect on HTS-induced ATP release” value was “Inhibition”. Besides, the “effect on HTS-induced Ca2+ oscillations” value in data set [6] is on record as “abolished”. In addition, the “effect on HTS-induced NO production” value in data set [7] is listed as “abolished”. The “effect on Ca2+ transients induced by exogenously applied ATP” value in [8] is listed as “did not affect”. Moreover, the “effect on ADP-induced outward current” value in data set [1] (100 μM, low Cl− hypotonic solution, unpublished data) is listed as “suppressed”.
Take `CC/C(=C(\c1ccccc1)c1ccc(OCCN(C)C)cc1)c1ccccc1` [tamoxifen]: in [2] (setting [16]), the “effect on HTS-induced ATP release” value is recorded as “Inhibition”. Also, the “effect on VRAC currents” value in data set [9] is “did not significantly inhibit”. For the same compound, the “effect on ATP release” value in data set [3] is “effective”. Moreover, the “effect on large conductance anion channel” value in data set [10] is “activates”.
In the case of `COc1ccc(CCN(C)CCCC(C#N)(c2ccc(OC)c(OC)c2)C(C)C)cc1OC` (centres unmarked) [verapamil], the “effect on HTS-induced ATP release” value in [2] (setting [16]) is “Inhibition”. Besides, the “effect on HTS-induced Ca2+ oscillations” value in data set [6] is listed as “abolished”. For the same compound, the “effect on HTS-induced NO production” value in [7] was “abolished”.
